# “Also recorded” adds a separate entry of the source. Read-outs that look alike come from different tables or passages of the source.
# Assays:
# [1] = Safety: treatment emergent adverse events, laboratory, vital signs, ECG; type: in vivo, human (healthy women); settings: for Dose-dependent AEs or clinically significant findings in safety laboratory values, vital signs, ECG parameters: any of the dose groups
# How it was run: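 Subjects were healthy women, aged 18–45 years, with BMI 18.0–28.0 kg/m². Part A gave single escalating i.v. doses (6 active, 2 placebo per cohort). Part B gave 240 mg i.v. on day 1 and once daily on days 8–14 (8 active, 4 placebo). AEs were categorized by nature, frequency, duration, severity, investigator-assessed causality and dose-dependence. Clinical laboratory, blood pressure, heart rate and 12-lead/Holter ECG were also recorded. Summaries are descriptive.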
# [2] = type: in vivo, human (healthy women)
# [3] = Local tolerability: VAS assessment of pain at infusion site; type: in vivo, human (healthy women)
# How it was run: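 Healthy women, aged 18–45 years, received single i.v. doses of HPβCD-formulated test compound (60-min infusion in 0.9% saline) or placebo. Pain was self-rated on a 100-mm line (0 = no pain, 100 = unbearable). Read-outs were maximum increase from baseline and area under the VAS-time curve.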
# [4] = Local tolerability: Visual Infusion Phlebitis; type: in vivo, human (healthy women)
# How it was run: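 The investigator scored the infusion site on the Visual Infusion Phlebitis scale, from 0 (no signs) to 5 (advanced thrombophlebitis). Subjects were healthy women given a single i.v. infusion of test compound or placebo. Scoring was done on day 1 predose after catheter placement, at 0.5, 1, 2, 3, 4, 6, 8, 12, 24, 48 and 72 h postdose, and at the post-trial exam.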
# [5] = Local tolerability: ultrasound of the arm veins; type: in vivo, human (healthy women)
# How it was run: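 Arm veins were examined by ultrasound in healthy women. In the multiple-dose phase of part B, subjects had once-daily 30-min i.v. infusions of 240 mg test compound or placebo on days 8–14. Scans were done at readmission on day 7 and predose on days 9–14. After the day-14 dose they were repeated at 24, 48 and 72 h and at the final exam.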
# [6] = part A, letermovir total (N=30)
# [7] = part B, multiple-dose letermovir
# [8] = part A, single 120 mg i.v., 30-min infusion, N=6, mean ± SD
# [9] = part A, single 240 mg i.v., 30-min infusion, N=6, mean ± SD
# [10] = part A, single 480 mg i.v., 60-min infusion, N=6, mean ± SD
# [11] = part A, single 720 mg i.v., 60-min infusion, N=6, mean ± SD
# [12] = part A, single 960 mg i.v., 60-min infusion, N=6, mean ± SD
# [13] = part B, single 240 mg i.v. day 1, 30-min infusion, N=8, mean ± SD
# [14] = part A, single dose 120 mg (N=6)
# [15] = part A, single dose 120 mg (N=6), listed as letermovir
# [16] = part A, single dose 240 mg (N=6)
# [17] = part A, single dose 480 mg (N=6)
# [18] = part A, single dose 720 mg (N=6)
# [19] = part A, single dose 960 mg (N=6)
# [20] = part A, single dose, letermovir total (N=30)
# [21] = part B, multiple dose 240 mg (No. 5)
# [22] = part B, multiple dose 240 mg (No. 6)
# [23] = part B, single dose 240 mg (N=8)
smiles,measurement,setting,value
COc1cccc(N2CCN(C3=Nc4c(F)cccc4[C@H](CC(=O)O)N3c3cc(C(F)(F)F)ccc3OC)CC2)c1 [Letermovir],"Dose-dependent AEs or clinically significant findings in safety laboratory values, vital signs, ECG parameters",[1],No clinically significant findings
same,"Dose-dependent AEs or clinically significant findings in safety laboratory values, vital signs, ECG parameters",[1]; listed as letermovir,No dose‐dependent AEs or clinically significant findings
same,Subjects with mild or moderate TEAEs,[1]; part A,17 subjects
same,TEAE Vessel puncture site hematoma,[1]; [6],2 No. of subjects
same,TEAE Vessel puncture site pain,[1]; [6],4 No. of subjects
same,TEAE Vessel puncture site reaction,[1]; [6],2 No. of subjects
same,Treatment-related AE headache,"[1]; part A, single-dose letermovir",2 subjects
same,Treatment-related AE nausea,"[1]; part A, single-dose letermovir",2 subjects
same,Treatment-related AE vomiting,"[1]; part A, single-dose letermovir",2 subjects
same,Subjects reporting TEAEs,"[1]; part A, single-dose letermovir (18/30)",60%
same,Subjects reporting AEs possibly or probably related to treatment,"[1]; part A, single-dose letermovir (eight subjects)",26.7%
same,Subjects with mild or moderate TEAEs,[1]; part B,6 subjects
same,Subjects reporting TEAEs,"[1]; part B, letermovir (6/8)",75%
same,Subjects with treatment-related AEs,[1]; [7],five
same,Treatment-related AE dizziness,[1]; [7],2 subjects
same,Treatment-related AE headache,[1]; [7],2 subjects
same,General tolerability,[1]; single doses up to 960 mg and multiple once-daily 240 mg i.v.,generally safe and well tolerated
same,Discontinuations due to AEs,[1]; throughout the study,no discontinuations due to AEs
same,AUC(0-inf),"[2]; female, human, plasma, intravenous, 240 mg, AUC0–∞ after a single dose, part B, 240 mg single dose",27500 ng·h/mL
same,AUC,"[2]; female, human, plasma, intravenous, 240 mg, AUCτ,ss, part B, 240 mg q.d., steady state",33600 ng·h/mL
same,Tmax,"[2]; female, human, plasma, iv, 120 mg",0.5 h
same,Tmax,"[2]; female, human, plasma, iv, 240 mg",0.5 h
same,Tmax,"[2]; female, human, plasma, iv, 480 mg",1 h
same,Tmax,"[2]; female, human, plasma, iv, 720 mg",1 h
same,Tmax,"[2]; female, human, plasma, iv, 960 mg",1 h
same,AUC0–last/D,[2]; [8],0.11 ± 0.03 µg·h/mL/mg
same,AUC0–∞/D,[2]; [8],0.11 ± 0.03 µg·h/mL/mg
same,Cmax/D,[2]; [8],0.06 ± 0.01 µg/mL/mg
same,AUC0–last/D,[2]; [9],0.14 ± 0.04 µg·h/mL/mg
same,AUC0–∞/D,[2]; [9],0.14 ± 0.04 µg·h/mL/mg
same,Cmax/D,[2]; [9],0.07 ± 0.01 µg/mL/mg
same,AUC0–last/D,[2]; [10],0.22 ± 0.04 µg·h/mL/mg
same,AUC0–∞/D,[2]; [10],0.22 ± 0.04 µg·h/mL/mg
same,Cmax/D,[2]; [10],0.06 ± 0.01 µg/mL/mg
same,AUC0–last/D,[2]; [11],0.23 ± 0.03 µg·h/mL/mg
same,AUC0–∞/D,[2]; [11],0.23 ± 0.03 µg·h/mL/mg
same,Cmax/D,[2]; [11],0.05 ± 0.00 µg/mL/mg
same,AUC0–last/D,[2]; [12],0.26 ± 0.06 µg·h/mL/mg
same,AUC0–∞/D,[2]; [12],0.26 ± 0.06 µg·h/mL/mg
same,Cmax/D,[2]; [12],0.06 ± 0.01 µg/mL/mg
same,Tmax,"[2]; part B, 240 mg q.d. i.v. day 14, 30-min infusion, N=5, median (minimum-maximum)",0.50 (0.50–0.50) h
same,C0h (pre-dose analyte concentration),"[2]; part B, 240 mg q.d. i.v. day 14, N=5, mean ± SD",193.2 ± 86.23 ng/mL
same,AUC0–last/D,[2]; [13],0.12 ± 0.02 µg·h/mL/mg
same,AUC0–∞/D,[2]; [13],0.13 ± 0.02 µg·h/mL/mg
same,Cmax/D,[2]; [13],0.06 ± 0.01 µg/mL/mg
same,Tmax,"[2]; part B, single 240 mg i.v. day 1, 30-min infusion, N=8, median (minimum-maximum)",0.50 (0.50–0.50) h
same,Dose proportionality of Cmax,[2]; single i.v. doses 120–960 mg,dose‐proportional increase; also recorded: approximately proportionally to the dose
same,Dose proportionality of total exposure AUC0–∞ (AUC0–last),[2]; single i.v. doses 120–960 mg,slightly more‐than‐dose‐proportional increase; also recorded: more than dose proportional
same,Increase in exposure on dose-doubling,[2]; single i.v. doses 120–960 mg,threefold
same,"AUC (increase from baseline) of VAS-time curve, Mean (SD)",[3]; [14],2.74 (6.55) h*mm VAS
same,"AUC (increase from baseline) of VAS-time curve, Median",[3]; [14],0.00 h*mm VAS
same,"AUC (increase from baseline) of VAS-time curve, Range",[3]; [14],0.00–16.10 h*mm VAS
same,"VAS maximum increase from baseline, Mean (SD)",[3]; [14],1.17 (2.40) mm VAS
same,"VAS maximum increase from baseline, Median",[3]; [14],0.00 mm VAS
same,"VAS maximum increase from baseline, Range",[3]; [14],0.00–6.00 mm VAS
same,"AUC (increase from baseline) of VAS-time curve, Mean (SD)",[3]; [15],2.74 h*mm VAS
same,"VAS maximum increase from baseline, Mean (SD)",[3]; [15],1.17 mm VAS
same,"AUC (increase from baseline) of VAS-time curve, Mean (SD)",[3]; [16],0.83 (0.61) h*mm VAS
same,"AUC (increase from baseline) of VAS-time curve, Median",[3]; [16],0.83 h*mm VAS
same,"AUC (increase from baseline) of VAS-time curve, Range",[3]; [16],0.00–1.67 h*mm VAS
same,"VAS maximum increase from baseline, Mean (SD)",[3]; [16],1.17 (0.75) mm VAS
same,"VAS maximum increase from baseline, Median",[3]; [16],1.00 mm VAS
same,"VAS maximum increase from baseline, Range",[3]; [16],0.00–2.00 mm VAS
same,"AUC (increase from baseline) of VAS-time curve, Mean (SD)",[3]; [17],0.24 (0.42) h*mm VAS
same,"AUC (increase from baseline) of VAS-time curve, Median",[3]; [17],0.00 h*mm VAS
same,"AUC (increase from baseline) of VAS-time curve, Range",[3]; [17],0.00–1.02 h*mm VAS
same,"VAS maximum increase from baseline, Mean (SD)",[3]; [17],0.5 (0.84) mm VAS
same,"VAS maximum increase from baseline, Median",[3]; [17],0.00 mm VAS
same,"VAS maximum increase from baseline, Range",[3]; [17],0.00–2.00 mm VAS
same,"AUC (increase from baseline) of VAS-time curve, Mean (SD)",[3]; [18],0.39 (0.95) h*mm VAS
same,"AUC (increase from baseline) of VAS-time curve, Median",[3]; [18],0.00 h*mm VAS
same,"AUC (increase from baseline) of VAS-time curve, Range",[3]; [18],0.00–2.33 h*mm VAS
same,"VAS maximum increase from baseline, Mean (SD)",[3]; [18],0.17 (0.41) mm VAS
same,"VAS maximum increase from baseline, Median",[3]; [18],0.00 mm VAS
same,"VAS maximum increase from baseline, Range",[3]; [18],0.00–1.00 mm VAS
same,"VAS maximum increase from baseline, Mean (SD)","[3]; part A, single dose 720 mg (N=6), listed as letermovir",0.17 mm VAS
same,"AUC (increase from baseline) of VAS-time curve, Mean (SD)",[3]; [19],0.26 (0.64) h*mm VAS
same,"AUC (increase from baseline) of VAS-time curve, Median",[3]; [19],0.00 h*mm VAS
same,"AUC (increase from baseline) of VAS-time curve, Range",[3]; [19],0.00–1.57 h*mm VAS
same,"VAS maximum increase from baseline, Mean (SD)",[3]; [19],0.67 (1.63) mm VAS
same,"VAS maximum increase from baseline, Median",[3]; [19],0.00 mm VAS
same,"VAS maximum increase from baseline, Range",[3]; [19],0.00–4.00 mm VAS
same,"AUC (increase from baseline) of VAS-time curve, Mean (SD)",[3]; [20],0.89 (2.94) h*mm VAS
same,"AUC (increase from baseline) of VAS-time curve, Median",[3]; [20],0.00 h*mm VAS
same,"AUC (increase from baseline) of VAS-time curve, Range",[3]; [20],0.00–16.10 h*mm VAS
same,"VAS maximum increase from baseline, Mean (SD)",[3]; [20],0.73 (1.36) mm VAS
same,"VAS maximum increase from baseline, Median",[3]; [20],0.00 mm VAS
same,"VAS maximum increase from baseline, Range",[3]; [20],0.00–6.00 mm VAS
same,"VAS maximum increase from baseline, Mean (SD)","[3]; part A, single dose, letermovir total (N=30), listed as letermovir",0.73 mm VAS
same,"AUC (increase from baseline) of VAS-time curve, Mean (SD)",[3]; [21],24.58 (30.23) h*mm VAS
same,"AUC (increase from baseline) of VAS-time curve, Median",[3]; [21],23.95 h*mm VAS
same,"AUC (increase from baseline) of VAS-time curve, Range",[3]; [21],0.00–74.33 h*mm VAS
same,"VAS maximum increase from baseline, Mean (SD)",[3]; [22],0.83 (0.41) mm VAS
same,"VAS maximum increase from baseline, Median",[3]; [22],1.00 mm VAS
same,"VAS maximum increase from baseline, Range",[3]; [22],0.00–1.00 mm VAS
same,"VAS maximum increase from baseline, Mean (SD)","[3]; part B, multiple dose 240 mg (No. 6), listed as letermovir",0.83 mm VAS
same,"AUC (increase from baseline) of VAS-time curve, Mean (SD)",[3]; [23],0.00 h*mm VAS
same,"AUC (increase from baseline) of VAS-time curve, Median",[3]; [23],0.00 h*mm VAS
same,"AUC (increase from baseline) of VAS-time curve, Range",[3]; [23],0.00 h*mm VAS
same,"VAS maximum increase from baseline, Mean (SD)",[3]; [23],0.00 mm VAS
same,"VAS maximum increase from baseline, Median",[3]; [23],0.00 mm VAS
same,"VAS maximum increase from baseline, Range",[3]; [23],0.00 mm VAS
same,VIP score,"[4]; part A, one subject of 120 mg group, 4 h postinfusion, scale 0–5",2
same,VIP score,"[4]; part A, one subject treated with 240 mg, 24 h postinfusion, scale 0–5",1
same,VIP score,"[4]; part A, same subject of 120 mg group, 72 h postinfusion, scale 0–5",1
same,VIP score,"[4]; part B, one letermovir-treated subject, predose day 14 until 72 h postdose",1
same,VIP score,"[4]; part B, throughout the study, all participants except one",0
same,Ultrasound finding in infusion site arm,"[5]; part A, one subject in letermovir-treated group, at follow-up",NCS abnormal finding
same,Ultrasound finding in infusion site arm,[5]; part B,no abnormal findings
